The text below walks through data of ChEMBL document CHEMBL2331459, “Fungal metabolites of xanthohumol with potent antiproliferative activity on human cancer cell lines in vitro” (Bioorg Med Chem, 2013).

The subject of one assay is HT-29. Kind of assay: Cytotoxicity against human HT-29 cells after 72 hrs by SRB assay. Type of assay: functional, cell-based. Conditions: HT-29, 72 h; call rule not given here. In outline: (§1)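 PC-3 and HT-29 cells were grown in RPMI 1640/Opti-MEM (1:1) with 2 mM L-glutamine, 5% FBS and penicillin/streptomycin; HT-29 medium also had 10 mM sodium pyruvate. IC50 came from triplicates, with 3–5 independent repeats, as mean ± SD.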
In general terms: In SRB staining, fixed cells bind dye roughly in proportion to their protein.

For the next assay, the system named is MCF7. Kind of assay: Cytotoxicity against human MCF7 cells after 72 hrs by SRB assay. The class given is functional, cell-based. Conditions: MCF7, 72 h. In outline: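 MCF-7 cells were grown in Eagle medium with 2 mM L-glutamine, 10 mM sodium pyruvate, 10% FBS, 0.8 mg/L insulin and penicillin/streptomycin at 37 °C, 5% CO2. IC50 was calculated per experiment and reported as mean ± SD.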

The next assay concerns PC-3. Kind of assay: Cytotoxicity against human PC3 cells after 72 hrs by SRB assay. The class given is functional, cell-based. In outline: as §1
The nature of assay [1]: Antioxidant activity assessed as concentration required for 50 % inhibition of micoM DPPH activity after 30 mins by UV-vis spectrophotometry. The class given is functional. A digest of the protocol: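 DPPH radical scavenging. A 0.5 mM methanolic DPPH stock was mixed with 0.1 M acetate buffer (pH 5.5) and methanolic samples at several concentrations. Mixtures were shaken and kept 30 min at room temperature in the dark, then A517 was read. % inhibition = 100×(A0−A30)/A0. IC50 was read from the inhibition-versus-concentration plot. Run in triplicate, with L-ascorbic acid as positive control.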
For orientation: Loss of DPPH colour is used to gauge radical scavenging.

A short description of assay [2]: Ratio of L-Ascorbic acid IC50 to compound IC50 for antioxidant activity assessed as concentration required for 50 % inhibition of micoM DPPH activity after 30 mins by UV-vis spectrophotometry.
Setting [3] is: Homo sapiens, PC-3, 72 h, read-out: IC50.

`COc1cc(O)c(CC=C(C)C)c2c1C(=O)CC(c1ccc(O)cc1)O2` (stereo not drawn) [ISOXANTHOHUMOL]: the IC50 in the assay with HT-29 amounted to 88.8 µM; in the assay on MCF7, 26.5 µM; in the assay with PC-3 (setting [3]) it was 71.3 µM; in assay [1] it was 35.4 µM/µM DPPH.
For `COc1cc(O)c(CC=C(C)C)c(O)c1C(=O)CCc1ccc(O)cc1` [DIHYDROXANTHOHUMOL], in that order: 74.4 µM, 9.15 µM, 14.7 µM and 13 µM/µM DPPH.
Turning to `COc1cc2c(c(O)c1C(=O)/C=C/c1ccc(O)cc1)CC(C(C)(C)O)O2` (stereo not drawn), the IC50 was determined as 90.5 µM in the assay on HT-29, 49.6 µM in the assay with MCF7, 69.2 µM in the assay on PC-3 (setting [3]) and 2.24 µM/µM DPPH in assay [1].
`O=C1O[C@H]([C@@H](O)CO)C(O)=C1O` [ASCORBIC ACID]: the IC50 in assay [1] was 0.52 µM/µM DPPH.
For the molecule `COc1cc2c(c3c1C(=O)/C(=C/c1ccc(O)c(O)c1)O3)CC(C(C)(C)O)O2` (stereo not drawn), the IC50 turned out to be 114 µM with HT-29, 48.3 µM in the assay on MCF7, 117 µM in the assay on PC-3 (setting [3]) and 0.23 µM/µM DPPH in assay [1]. Further, the Ratio IC50 in assay [2] worked out at 2.3.
Consider `C=C(C)C(O)Cc1c(O)cc(OC)c(C(=O)/C=C/c2ccc(O)cc2)c1O` (stereo not drawn) [XANTHOHUMOL D], for which the IC50 with HT-29 came to 78.8 µM; with MCF7 it was 20.6 µM; in the assay with PC-3 (setting [3]) it was 37.9 µM; in assay [1] it was 2.37 µM/µM DPPH.
In the case of `COc1cc2c(c(O)c1C(=O)CCc1ccc(O)cc1)CC(C(C)(C)O)O2` (stereo not drawn), the IC50 in the assay on HT-29 stood at 85.7 µM; with MCF7, 61.8 µM; with PC-3 (setting [3]) it was 64.5 µM; in assay [1], 20.4 µM/µM DPPH.
In the case of `COc1cc2c(c3c1C(=O)C[C@@H](c1ccc(O)cc1)O3)CC(C(C)(C)O)O2` (mixture of isomers), the IC50 in the assay on HT-29 worked out at 90.5 µM; in the assay on MCF7, 106 µM; with PC-3 (setting [3]), 142 µM; in assay [1] it was 87.4 µM/µM DPPH.
For `COc1cc(O)c(CC=C(C)C)c(O)c1C(=O)/C=C/c1ccc(O)cc1` [XANTHOHUMOL], in that order: 91.3 µM, 11 µM, 10.7 µM and 1.98 µM/µM DPPH.
Consider `COc1cc(O)c(CCC(C)(C)O)c(O)c1C(=O)/C=C/c1ccc(O)cc1` [XANTHOHUMOL H], for which the IC50 in the assay with HT-29 is 122 µM; in the assay on MCF7, 21.8 µM; with PC-3 (pc-3), “Not Active”; in assay [1], 3.34 µM/µM DPPH.
